Reference: PMC6415545 (Nature, 2018)
Read-outs that look alike come from different tables or passages of the source. Marks after values point to notes of the source that are not given here.

Experiments:
[1] = system: human UDP-α-D-glucose-6-dehydrogenase (hUGDH); assay: Stopped-flow analysis of hUGDH hysteresis; assay type: biochemical; details: hUGDHFL versus hUGDHΔID, pre-steady state progress curves
In short: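 Stopped-flow, 25 °C. 500 nM full-length or tail-deleted enzyme in 50 mM HEPES pH 7.5, 50 mM NaCl, 5 mM EDTA was mixed 1:1 with buffer holding substrate and cofactor, giving 250 nM enzyme with both saturating. NADH absorbance at 340 nm was taken every 10–15 ms. Curves were fit to Frieden's equation for lag length; mean and s.d. from ≥ 6 curves.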

[2] = biological target: T1, human UDP-α-D-glucose-6-dehydrogenase (hUGDH) (Homo sapiens, UniProt O60701); assay: Transient state kinetics of UDP-Xyl binding; details: hUGDHFL versus hUGDHΔID
T1 sequence (O60701 1-464 limits assumed): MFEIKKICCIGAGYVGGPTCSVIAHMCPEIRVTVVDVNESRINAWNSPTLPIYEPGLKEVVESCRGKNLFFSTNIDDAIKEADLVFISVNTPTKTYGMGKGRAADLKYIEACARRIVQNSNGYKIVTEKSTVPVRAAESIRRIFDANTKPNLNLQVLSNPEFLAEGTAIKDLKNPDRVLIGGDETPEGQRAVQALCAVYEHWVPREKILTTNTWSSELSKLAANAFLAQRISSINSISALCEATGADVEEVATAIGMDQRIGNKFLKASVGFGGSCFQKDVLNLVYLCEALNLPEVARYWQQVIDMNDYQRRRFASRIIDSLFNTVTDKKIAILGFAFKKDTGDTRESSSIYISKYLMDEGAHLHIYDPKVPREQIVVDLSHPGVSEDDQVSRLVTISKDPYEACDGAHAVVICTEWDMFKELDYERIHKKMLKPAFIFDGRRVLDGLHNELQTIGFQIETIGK
In short: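 Stopped-flow intrinsic tryptophan fluorescence at 25 °C (dead time ~1.2 ms): 500 nM enzyme (syringe) mixed with varied UDP-Xyl, excitation 290 nm, emission cutoff filter below 320 nm. Traces were averaged over ≥ 4 replicates per concentration and inner-filter corrected. Six concentrations were globally fit by numerical simulation to a binding-plus-two-isomerization model, selected by confidence contour analysis. Binding free energy used a mM standard state.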

[3] = system: human UDP-α-D-glucose-6-dehydrogenase (hUGDH); assay type: biochemical; details: for Kcat: UDP-Glc saturation curves, global fit ± standard error
In short: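 100 nM hexamer (500 nM dimer constructs) in 50 mM HEPES pH 7.5, 50 mM NaCl, 5 mM EDTA, 25 °C, saturating NAD+, varied UDP-Glc and UDP-Xyl. NADH was read at 340 nm. Frieden fits of early progress curves gave vss.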

[4] = system: human UDP-α-D-glucose-6-dehydrogenase (hUGDH); assay: Steady state kinetics: NAD+ substrate saturation curves; assay type: biochemical
In short: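 Separate 5-min, 25 °C pre-incubations of enzyme and substrate, then mixing. Enzyme was 100 nM hexameric hUGDH in 50 mM HEPES pH 7.5, 50 mM NaCl, 5 mM EDTA, with saturating UDP-Glc and varied NAD+. NADH was followed continuously at 340 nm (6220 M−1cm−1). Progress curves before 10% substrate depletion were fit to Frieden's equation for vss. Saturation curves were fit to the sigmoidal rate equation; n ≥ 10 data points.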

[5] = Thermodynamic shift assay; assay type: physicochemical; details: thermal denaturation, hUGDHFL-dimer versus hUGDHΔID-dimer (Fig. 3d)
In short: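 Dimeric constructs at 0.1 mg/mL with 5X SYPRO Orange in 50 mM HEPES pH 7.5, 50 mM NaCl, 5 mM EDTA were spun and equilibrated 20 min. Fluorescence (excitation 470–505 nm, emission 540–570 nm) was recorded every 30 s while heating from 25 to 80 °C at […] in a qPCR instrument. Buffer-control baselines were subtracted; N ≥ 3.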

B1: FL: full-length human UDP-α-D-glucose-6-dehydrogenase with the native 30-residue ID-tail (residues 465–494) (protein, UniProt O60701 1-494, looked up)
chain: MFEIKKICCIGAGYVGGPTCSVIAHMCPEIRVTVVDVNESRINAWNSPTLPIYEPGLKEVVESCRGKNLFFSTNIDDAIKEADLVFISVNTPTKTYGMGKGRAADLKYIEACARRIVQNSNGYKIVTEKSTVPVRAAESIRRIFDANTKPNLNLQVLSNPEFLAEGTAIKDLKNPDRVLIGGDETPEGQRAVQALCAVYEHWVPREKILTTNTWSSELSKLAANAFLAQRISSINSISALCEATGADVEEVATAIGMDQRIGNKFLKASVGFGGSCFQKDVLNLVYLCEALNLPEVARYWQQVIDMNDYQRRRFASRIIDSLFNTVTDKKIAILGFAFKKDTGDTRESSSIYISKYLMDEGAHLHIYDPKVPREQIVVDLSHPGVSEDDQVSRLVTISKDPYEACDGAHAVVICTEWDMFKELDYERIHKKMLKPAFIFDGRRVLDGLHNELQTIGFQIETIGKKVSSKRIPYAPSGEIPKFSLQDPPNKKPKV
modifications: full-length
- slowing of the rate of activation hysteresis (E* to E) by the ID-tail [1]: 39%
- enhancement of the initial UDP-Xyl binding step by the ID-tail [2]: 4.4 fold
- gain in affinity of the initial UDP-Xyl binding step [2]: -0.9 kcal/mol
- Kcat [3]: 0.8 ± 0.01 s⁻¹
- Hill (h) ([4]; NAD+ saturation (Equation 6)): 0.8 ± 0.1
- Kcat ([4]; NAD+ saturation curves): 0.9 ± 0.08 S^-1
- K0.5 (NAD^+) ([4]; NAD+ saturation, sigmoidal rate equation (Equation 6), hexameric enzyme): 0.8 ± 0.20 mM

B2: FL-A136M: full-length hUGDH with the allostery quenching A136M substitution (protein, UniProt O60701 1-494, looked up, variant A136M)
chain: MFEIKKICCIGAGYVGGPTCSVIAHMCPEIRVTVVDVNESRINAWNSPTLPIYEPGLKEVVESCRGKNLFFSTNIDDAIKEADLVFISVNTPTKTYGMGKGRAADLKYIEACARRIVQNSNGYKIVTEKSTVPVRMAESIRRIFDANTKPNLNLQVLSNPEFLAEGTAIKDLKNPDRVLIGGDETPEGQRAVQALCAVYEHWVPREKILTTNTWSSELSKLAANAFLAQRISSINSISALCEATGADVEEVATAIGMDQRIGNKFLKASVGFGGSCFQKDVLNLVYLCEALNLPEVARYWQQVIDMNDYQRRRFASRIIDSLFNTVTDKKIAILGFAFKKDTGDTRESSSIYISKYLMDEGAHLHIYDPKVPREQIVVDLSHPGVSEDDQVSRLVTISKDPYEACDGAHAVVICTEWDMFKELDYERIHKKMLKPAFIFDGRRVLDGLHNELQTIGFQIETIGKKVSSKRIPYAPSGEIPKFSLQDPPNKKPKV
modifications: full-length
- Kcat [3]: 0.7 ± 0.01 s⁻¹
- ΔΔG, change in UDP-Xyl binding free energy ([3]; relative to the hUGDHΔID-A136M): 0.03^g kcal•mol^-1

B3: hUGDH: human UDP-α-D-glucose-6-dehydrogenase, named without a construct (protein, UniProt O60701 1-494, looked up)
UDP-glucose 6-dehydrogenase: MFEIKKICCIGAGYVGGPTCSVIAHMCPEIRVTVVDVNESRINAWNSPTLPIYEPGLKEVVESCRGKNLFFSTNIDDAIKEADLVFISVNTPTKTYGMGKGRAADLKYIEACARRIVQNSNGYKIVTEKSTVPVRAAESIRRIFDANTKPNLNLQVLSNPEFLAEGTAIKDLKNPDRVLIGGDETPEGQRAVQALCAVYEHWVPREKILTTNTWSSELSKLAANAFLAQRISSINSISALCEATGADVEEVATAIGMDQRIGNKFLKASVGFGGSCFQKDVLNLVYLCEALNLPEVARYWQQVIDMNDYQRRRFASRIIDSLFNTVTDKKIAILGFAFKKDTGDTRESSSIYISKYLMDEGAHLHIYDPKVPREQIVVDLSHPGVSEDDQVSRLVTISKDPYEACDGAHAVVICTEWDMFKELDYERIHKKMLKPAFIFDGRRVLDGLHNELQTIGFQIETIGKKVSSKRIPYAPSGEIPKFSLQDPPNKKPKV
- destabilization by the ID-tail [5]: 3.5 °C
